MEKK2 WT-MEK5 = raises or lowers MEK5 binding to wildtype human MEKK2 PB1 domain | Q9Y2U5 | bead flow cytometry, Alexa488-MEK5 binding to MEKK2 WT; actives lie on both sides | binding response (% of control), % at 10 µM | 1.1% of 290,000 active | AID 1531; in the data active = binding response below about 67% or above about 130%
IMP-1 inh-1 = inhibitors of Pseudomonas aeruginosa IMP-1 metallo-beta-lactamase | AID 1556 | 0.45% of 290,000 active | inhibition, % at 5.6 µM | purified IMP-1, nitrocefin hydrolysis, epi-absorbance fluorescence;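 active = inhibition above the mean plus 3 SD of all compounds in the same screening run, cut at about 4.5% in these data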;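 note: 0% = IMP-1 with DMSO and 100% = DMSO wells lacking enzyme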
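Assay system: purified recombinant IMP-1 beta-lactamase. Input: IMP-1 0.2 nM before substrate addition. Buffer or medium: Zinc- and detergent-supplemented HEPES buffer, pH 7.1. Schedule: 25 °C, 15 min preincubation, 25 min reaction. Signal: Epi-absorbance fluorescence, 480 nm excitation, 530 nm emission. Evaluation: percent inhibition from optical density relative to buffer-blank wells.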
VIM-2 inh = blocks Pseudomonas aeruginosa VIM-2 metallo-beta-lactamase | inhibition, % at 5.6 µM | purified VIM-2, nitrocefin hydrolysis, epi-absorbance fluorescence | 0.89% of 290,000 active;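 active = inhibition above the mean of all tested compounds plus 3 SD, cutoff set per screening run, cut at about 7.5% in these data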;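 note: red hydrolysis product quenches plate fluorescence so inhibitors raise well fluorescence; 0% = enzyme with DMSO and 100% = DMSO without enzyme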
MEKK2 mut-MEK5 = signal of MEK5 binding to mutant human MEKK2 PB1 domain. AID 1530. bead flow cytometry, Alexa488-MEK5 binding to MEKK2 mutant. 0.35% of 290,000 active. percent response, % at 10 µM; in the data active = percent response above about 24%, passing the limit was not always enough
MEKK3 PB1 HTS = MEKK3-MEK5 PB1 interaction, increase or decrease; bead-based flow cytometry, Alexa488-MEK5 binding to MEKK3; actives lie on both sides; 0 = blocked by unlabeled MEK5, 100 = vehicle; 1.4% of 290,000 active; AID 1529; binding response (% of control), % at 10 µM; Q99759;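 active = binding response more than 3 SD above or below the average of its plate-row segment, actives on both sides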;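 note: Alexa488 bead fluorescence after subtracting the streptavidin-only scavenger bead signal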
Target sequence (Q99759 whole entry, looked up): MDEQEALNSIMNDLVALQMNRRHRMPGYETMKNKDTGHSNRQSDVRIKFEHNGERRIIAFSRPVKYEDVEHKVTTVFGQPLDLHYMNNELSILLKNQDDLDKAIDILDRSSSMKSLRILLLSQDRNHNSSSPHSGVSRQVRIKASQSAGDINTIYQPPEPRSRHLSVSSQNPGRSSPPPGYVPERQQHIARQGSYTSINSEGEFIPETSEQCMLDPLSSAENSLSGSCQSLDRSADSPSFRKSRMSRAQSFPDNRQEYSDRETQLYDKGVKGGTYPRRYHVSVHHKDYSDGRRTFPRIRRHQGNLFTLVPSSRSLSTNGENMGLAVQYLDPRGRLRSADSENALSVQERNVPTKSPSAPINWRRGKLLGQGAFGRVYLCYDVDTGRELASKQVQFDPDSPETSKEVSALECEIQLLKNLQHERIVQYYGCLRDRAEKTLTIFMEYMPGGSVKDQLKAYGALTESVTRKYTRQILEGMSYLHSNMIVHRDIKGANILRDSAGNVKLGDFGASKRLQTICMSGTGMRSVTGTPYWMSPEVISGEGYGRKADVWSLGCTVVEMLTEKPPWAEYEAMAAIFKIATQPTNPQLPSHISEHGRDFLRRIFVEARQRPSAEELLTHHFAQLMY
IMP-1 inh-2 = blocks IMP-1 metallo-beta-lactamase in VIM-2 selectivity screen. shares compounds with VIM-2 inh. purified IMP-1, nitrocefin hydrolysis, epi-absorbance fluorescence. inhibition, % at 5.6 µM. 1,300 tested, under 10 active; call rule not given here;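 note: 0% = enzyme with vehicle and 100% = vehicle without enzyme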
VIM-2 FRET inh = inhibits VIM-2 in FRET assay to exclude epi-absorbance artifacts | 23% of 1,300 active | shares compounds with VIM-2 inh | purified VIM-2, CCF2 FRET substrate hydrolysis | inhibition, % at 5.6 µM;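 active = inhibition above the mean of all tested compounds plus 3 SD, cut at about 19% in these data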;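 note: 0% = VIM-2 plus DMSO and 100% = no enzyme wells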
TEM-1 counter = selectivity counter-screen for VIM-2 inhibitors: E. coli TEM-1 inhibitors | shares compounds with VIM-2 inh | Purified TEM-1, nitrocefin hydrolysis, epi-absorbance fluorescence | inhibition, % at 5.6 µM | 3% of 1,300 active;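 active = inhibition above that campaign's mean inhibition plus 3 SD, cut at about 0.46% in these data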;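 note: 0% = TEM-1 with DMSO and 100% = TEM-1 with 100 µM potassium clavulanate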
VIM-2 inh conf = confirmation of P. aeruginosa VIM-2 metallo-beta-lactamase inhibitors; shares compounds with VIM-2 inh; inhibition, % at 5.6 µM; AID 2187; purified VIM-2, nitrocefin hydrolysis, epi-absorbance; 96% of 1,300 active;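 active = inhibition of the VIM-2 beta-lactamase enzyme above about 11% from the earlier first-round screen, limit read from the data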;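 note: 0% = VIM-2 with DMSO and 100% = buffer wells without enzyme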
Starred values were filed as active, the others as inactive; nt = no result given. Compounds with a hit are over-represented: about 3.4% of the library has one in this group of screens.

SMILES	MEKK2 WT-MEK5	IMP-1 inh-1	VIM-2 inh	MEKK2 mut-MEK5	MEKK3 PB1 HTS	IMP-1 inh-2	VIM-2 FRET inh	TEM-1 counter	VIM-2 inh conf
COc1cccc(CNC(=O)c2cc3c(C)nc4ccccc4c3o2)c1	115	1	7	13	117	nt	nt	nt	nt
C=CCNC(=O)CN(Cc1ccccc1)S(=O)(=O)c1ccccc1	104	-2	0	7	103	nt	nt	nt	nt
CCOc1ccc(-c2n[nH]c(=S)n2Cc2ccccc2)cc1	107	-4	4	7	101	nt	nt	nt	nt
CCOc1ccc(CCNC(=O)c2ccc(=O)[nH]c2)cc1OCC	90	-2	27*	-4	96	-2	-4	-1	2
COc1cc2[nH]c(=O)n(C3CCCCC3)c(=O)c2cc1OC	100	-3	-1	4	103	nt	nt	nt	nt
O=c1oc2cc(O[C@@H]3OC[C@@H](O)[C@H](O)[C@H]3O)ccc2c2ccccc12	104	-2	16*	6	103	-2	-3	-5	28*
COc1cc(S(=O)(=O)NCc2ccc3c(c2)OCO3)ccc1Cl	95	-6	0	-2	99	nt	nt	nt	nt
CC(C)(C)c1ccc(C2=CSC3=NCCN23)cc1	111	-4	0	9	108	nt	nt	nt	nt
Cc1nn2c(-c3ccccc3)ccnc2c1-c1ccccc1	101	-6	-2	1	103	nt	nt	nt	nt
OC1CCCN(Cc2ccccc2)C1 (stereo not drawn)	95	-2	-1	0	95	nt	nt	nt	nt
COc1ccc(CCn2c(=N)c(C(=O)NCC3CCCO3)cc3c(=O)n4ccccc4nc32)cc1OC (stereo not drawn)	97	-2	14*	-6	98	-2	-1	-5	21*
CCc1cc(=O)oc2cc(C)cc(OC(C)C(=O)NCCCn3ccnc3)c12 (stereo not drawn)	107	-3	36*	7	104	-3	-9	-4	49*
CCN(CC)CCNC(=O)C1c2cc(OC)c(OC)cc2C(=O)N2CCc3ccccc3C12 (stereo not drawn)	nt	-4	-2	nt	nt	nt	nt	nt	nt
Cc1cc(Nc2ccc(C)c(Br)c2)n2nc(C)nc2n1	101	-4	14*	-2	99	-4	-2	-7	28*
Cc1cc(C)n(C(=O)CNC(=O)/C=C/c2ccccc2)n1	84	-2	-3	-15	94	nt	nt	nt	nt
COc1cc(OC)c2c(=O)c(OC)c(-c3ccc(OC)c(OC)c3)oc2c1	99	-2	16*	4	109	-2	-6	-3	35*
O=C(COc1ccc(Br)cc1)N1CCNC1=O	99	0	0	0	100	nt	nt	nt	nt
O=C1c2ccccc2C(=O)N1c1cccc2cccnc12	102	-3	14*	0	102	-3	-1	-3	3
CCc1c(C)nc2ncnn2c1Nc1ccc(C)cc1	113	-5	-1	9	109	nt	nt	nt	nt
CCN1CCN(Cc2cc(=O)oc3cc4c(cc23)CCC4)CC1	96	-4	13*	1	97	-3	-5	-3	31*
COc1ccc(C(=O)Nc2ccc(N3CCN(C)CC3)cc2)cc1[N+](=O)[O-]	102	-4	34*	-3	102	-3	-1	-7	60*
CC(C)c1ccc(NC(=S)Nc2cccc3ccccc23)cc1	99	-3	-5	4	98	nt	nt	nt	nt
CN1CCN(c2ccc(NC(=O)c3ccc(-c4cccc([N+](=O)[O-])c4)o3)cc2)CC1	127	-1	42*	11	102	-2	-4	-8	64*
CCSc1ccc2nnc(-c3ccc(F)cc3)n2n1	83	-2	14*	-14	83	-1	-4	0	24*
CC(C)C(=O)Nc1nnc(SCC(=O)NCc2cccs2)s1	nt	-3	14*	nt	nt	-3	41*	-5	26*
SMILES	MEKK2 WT-MEK5	IMP-1 inh-1	VIM-2 inh	MEKK2 mut-MEK5	MEKK3 PB1 HTS	IMP-1 inh-2	VIM-2 FRET inh	TEM-1 counter	VIM-2 inh conf
COc1ccc(Nc2c3c(nc4ccccc24)CCC3)c(OC)c1	103	0	19*	0	101	-5	-3	-8	22*
Nc1nn(-c2ccccc2)c(N)c1N=Nc1ccccc1F	102	-4	-5	0	129*	nt	nt	nt	nt
ClC(Cl)(Cl)c1nc2ccccc2n2nncc12	93	-2	24*	0	96	-2	0	-6	38*
COc1ccc2nc(C)cc(Nc3ccc(N4CCN(C)CC4)cc3)c2c1	119	-2	90*	13	105	-3	-5	-5	91*
Cc1nc2cc(O)ccc2n1C	101	0	1	3	102	nt	nt	nt	nt
CC(C)CC(=O)NC(=S)NNC(=O)c1ccc(NC(=O)C2CCCCC2)cc1	91	-2	-2	3	99	nt	nt	nt	nt
C=CCc1cc(C)ccc1OCCn1ccnc1	110	-3	-5	2	101	nt	nt	nt	nt
Cc1cccc(CSc2ccc3nnc(-c4cccs4)n3n2)c1	112	-1	-2	13	100	nt	nt	nt	nt
COc1ccc(Nc2cc(C)nc3nc(C)nn23)cc1Cl	93	-2	19*	-2	94	-3	-3	-4	29*
CCOC(=O)CSc1nc(-c2ccccn2)ncc1OC	98	-5	17*	0	107	-4	-25	-4	25*
CCCN(CCC)CCCNC(=O)c1cc2c(-c3ccc(OC)c(OC)c3)nn(C)c2s1	120	-4	12*	14	104	-4	-4	-6	24*
CC1CCN(C(=O)c2cc(-c3ccco3)on2)CC1	107	-3	-3	1	103	nt	nt	nt	nt
O=C(O)C1C2C=CC(CC2)C1C(=O)O (stereo not drawn)	100	-4	0	-15	97	nt	nt	nt	nt
COc1ccc(NC(=O)CCC(=O)OC(C(=O)c2ccccc2)c2ccccc2)cc1 (stereo not drawn)	97	-2	0	-2	105	nt	nt	nt	nt
CC(=O)Nc1ccc(NC(=O)C(C)c2cccc(C(=O)c3ccccc3)c2)cc1 (stereo not drawn)	102	-1	-4	2	98	nt	nt	nt	nt
Cc1oc(-c2cc(F)ccc2F)nc1CN1CCN(C)C(=O)[C@@H]1C	22*	0	1	-11	54	nt	nt	nt	nt
CCN(CC)C(=O)Cn1c(C)c(/C=C/c2cc[n+](C)cc2)c2ccccc21	99	2	3	-5	99	nt	nt	nt	nt
CCCc1[nH]n(-c2nc3ccccc3s2)c(=O)c1C=NCCCN(CC)CC	93	-4	-3	-8	103	nt	nt	nt	nt
O=C(CN(c1ccc(Cl)cc1)S(=O)(=O)c1ccccc1)N/N=C/c1ccco1	96	-4	-5	2	105	nt	nt	nt	nt

Compound activity as filed in PubChem BioAssay.
